The target in one test is CDK2/Cyclin A2 (Homo sapiens, UniProt P24941). Put plainly: Inhibition of CDK2/Cyclin A (unknown origin) preincubated for 20 mins followed by ATP addition and measured after 120 mins in presence of [33P-gamma] ATP by hotspot kinase assay. The format is protein-complex assay. The method, boiled down: (§1)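 Radiometric filter-binding assay: kinase and substrate in 20 mM Hepes pH 7.5, 10 mM MgCl2, 1 mM EGTA, 0.02% Brij35, 0.02 mg/mL BSA, 0.1 mM Na3VO4, 2 mM DTT, 1% DMSO. Compound (top 1/10/27 μM, 3-fold serial dilutions) preincubated 20 min at 25 °C. ATP plus [γ-33P]ATP added to 10 μM final, reacted 120 min at 25 °C. IC50 from curve fit, duplicate mean.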

Test [1] has as its target Cyclin-dependent kinase 1/cyclin B1 (Homo sapiens, UniProt P06493). Put plainly: Inhibition of CDK1/Cyclin B (unknown origin) preincubated for 20 mins followed by ATP addition and measured after 120 mins in presence of [33P-gamma] ATP by hotspot kinase assay. In kind it is protein-complex assay. The method, boiled down:
as §1

The target of the next test is CDK6/cyclin D3 (Homo sapiens, UniProt Q00534). Put plainly: Inhibition of CDK6/Cyclin D3 (unknown origin) preincubated for 20 mins followed by ATP addition and measured after 120 mins in presence of [33P-gamma] ATP by hotspot kinase assay. In kind it is protein-complex assay. The method, boiled down:
as §1

The target of test [2] is Glycogen synthase kinase-3 (Homo sapiens) (UniProt P49840+P49841). Put plainly: Inhibition of GSK3alpha/beta (unknown origin) assessed as enzyme activity at 1 uM preincubated for 20 mins followed by ATP addition and measured after 120 mins in presence of [33P-gamma] ATP by hotspot kinase assay relative to control. The arrangement: scale not given: the % may be the effect or the level left. The settings on record: time 140.0 min. The format is protein assay. An outline of the steps: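 Radiometric filter-binding kinase assay, buffer pH 7.5 with 10 mM MgCl2 and 1% DMSO. Compound tested at a single 1.0 μM, preincubated 20 min at 25 °C. Reaction started with ATP/[γ-33P]ATP at 10 μM final, run 120 min at 25 °C. Remaining % enzyme activity reported, n=2.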
Chain of Glycogen synthase kinase-3 (Homo sapiens) (P49840 whole entry, looked up): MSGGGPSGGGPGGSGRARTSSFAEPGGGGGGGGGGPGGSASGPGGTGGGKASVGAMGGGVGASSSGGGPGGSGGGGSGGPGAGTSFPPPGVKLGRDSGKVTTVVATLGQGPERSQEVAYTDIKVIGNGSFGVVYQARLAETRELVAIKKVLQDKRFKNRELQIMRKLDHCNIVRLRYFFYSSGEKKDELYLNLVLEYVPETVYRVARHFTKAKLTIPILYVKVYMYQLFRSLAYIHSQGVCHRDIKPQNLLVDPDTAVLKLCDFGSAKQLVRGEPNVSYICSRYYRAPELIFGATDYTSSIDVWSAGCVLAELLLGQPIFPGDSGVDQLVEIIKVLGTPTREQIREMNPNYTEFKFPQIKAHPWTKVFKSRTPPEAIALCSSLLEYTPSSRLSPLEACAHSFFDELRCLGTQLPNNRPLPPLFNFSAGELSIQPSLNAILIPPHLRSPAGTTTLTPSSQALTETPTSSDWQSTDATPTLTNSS
Chain of Glycogen synthase kinase-3 (Homo sapiens) (P49841 whole entry, looked up): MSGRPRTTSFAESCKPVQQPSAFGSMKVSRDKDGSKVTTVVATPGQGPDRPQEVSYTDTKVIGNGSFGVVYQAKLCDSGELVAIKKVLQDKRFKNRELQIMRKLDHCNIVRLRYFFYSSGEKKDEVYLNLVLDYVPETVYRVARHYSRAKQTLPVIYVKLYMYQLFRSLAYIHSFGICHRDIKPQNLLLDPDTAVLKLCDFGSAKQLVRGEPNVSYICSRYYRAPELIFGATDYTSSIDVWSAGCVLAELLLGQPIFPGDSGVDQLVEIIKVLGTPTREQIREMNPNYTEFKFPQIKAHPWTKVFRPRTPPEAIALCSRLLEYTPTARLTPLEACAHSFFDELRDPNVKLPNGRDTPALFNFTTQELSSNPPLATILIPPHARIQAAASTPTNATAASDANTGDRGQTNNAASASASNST

The next test deals with HCT-116. Put plainly: Antiproliferative activity against human HCT-116 cells assessed as inhibition of cell growth incubated for 72 hrs by Celltiter-Glo luminescent assay. The format is functional, cell-based. The settings on record: HCT-116, 72 h. An outline of the steps: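 Cells seeded in growth medium and held overnight at 37 °C; medium-only wells served as background. DMSO stocks were diluted in medium to 3× final and added; cells incubated 72 h at 37 °C, 5% CO2. Viability read by CellTiter-Glo luminescence after 60 min at room temperature. IC50 from curve fit, mean of duplicate.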
On the technique in general: In ATP-based viability assays light output follows the ATP content of the culture.

The values below come from ChEMBL document CHEMBL4765336, “Discovery of coumarin derivatives as potent and selective cyclin-dependent kinase 9 (CDK9) inhibitors with high antitumour activity” (Eur J Med Chem, 2020).

Chain of CDK6/cyclin D3 (P30281 whole entry): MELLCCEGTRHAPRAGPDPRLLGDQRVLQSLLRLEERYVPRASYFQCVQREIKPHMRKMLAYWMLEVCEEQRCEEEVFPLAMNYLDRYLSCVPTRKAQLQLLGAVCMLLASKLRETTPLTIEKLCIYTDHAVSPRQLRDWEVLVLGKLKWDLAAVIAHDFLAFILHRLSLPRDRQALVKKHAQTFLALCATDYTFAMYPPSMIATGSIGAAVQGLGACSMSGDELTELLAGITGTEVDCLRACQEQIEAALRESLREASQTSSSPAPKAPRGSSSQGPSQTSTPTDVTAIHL
Chain of CDK6/cyclin D3 (Q00534 whole entry): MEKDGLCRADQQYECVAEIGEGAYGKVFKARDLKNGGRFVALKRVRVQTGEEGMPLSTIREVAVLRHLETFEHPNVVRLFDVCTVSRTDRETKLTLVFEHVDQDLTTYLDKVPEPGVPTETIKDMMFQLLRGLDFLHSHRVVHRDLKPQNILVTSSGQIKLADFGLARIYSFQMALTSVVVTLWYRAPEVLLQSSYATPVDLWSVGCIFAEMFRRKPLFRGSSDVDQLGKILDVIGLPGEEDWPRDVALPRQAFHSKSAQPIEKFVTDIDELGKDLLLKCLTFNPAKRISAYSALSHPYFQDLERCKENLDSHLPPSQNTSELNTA
Chain of Cyclin-dependent kinase 1/cyclin B1 (P06493 whole entry): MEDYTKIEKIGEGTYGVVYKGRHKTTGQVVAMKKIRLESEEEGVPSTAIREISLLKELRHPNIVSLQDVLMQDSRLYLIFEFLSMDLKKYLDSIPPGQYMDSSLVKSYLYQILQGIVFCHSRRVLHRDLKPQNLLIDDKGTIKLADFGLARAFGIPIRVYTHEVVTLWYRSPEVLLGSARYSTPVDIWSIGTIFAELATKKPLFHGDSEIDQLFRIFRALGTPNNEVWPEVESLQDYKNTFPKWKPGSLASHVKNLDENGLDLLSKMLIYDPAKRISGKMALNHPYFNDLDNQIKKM
Chain of Cyclin-dependent kinase 1/cyclin B1 (P14635 whole entry, further chain): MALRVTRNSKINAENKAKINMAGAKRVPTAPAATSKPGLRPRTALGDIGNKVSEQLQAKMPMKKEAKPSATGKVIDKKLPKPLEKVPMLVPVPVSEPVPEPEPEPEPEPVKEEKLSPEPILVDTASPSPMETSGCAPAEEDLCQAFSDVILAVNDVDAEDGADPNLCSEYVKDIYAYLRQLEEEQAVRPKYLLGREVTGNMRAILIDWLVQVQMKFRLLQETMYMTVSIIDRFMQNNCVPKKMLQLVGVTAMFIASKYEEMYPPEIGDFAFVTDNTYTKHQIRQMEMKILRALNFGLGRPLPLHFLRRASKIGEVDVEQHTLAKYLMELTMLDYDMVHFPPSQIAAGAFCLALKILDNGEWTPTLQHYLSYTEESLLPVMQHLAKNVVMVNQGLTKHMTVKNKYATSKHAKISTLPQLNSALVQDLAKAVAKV

As usually defined, the IC50 is the point on the concentration scale where inhibition reaches its midpoint. Turning to `COc1cc(F)ccc1-c1nc(Nc2ccc3c(N4CCOCC4)c(C(C)=O)c(=O)oc3c2)ncc1F`, the half-inhibitory concentration (IC50) on CDK2/Cyclin A2 was 320 nM; in test [1], 1950 nM; at CDK6/cyclin D3, 336 nM; with HCT-116, 280 nM. Also, the Activity in test [2] was under 10%.
